From ChEMBL document CHEMBL1125034, “Design and synthesis of 4H-3,1-benzoxazin-4-ones as potent alternate substrate inhibitors of human leukocyte elastase” (J Med Chem, 1990)

Columns and labels:
Neutrophil elastase = target: T1, Neutrophil elastase (Homo sapiens, UniProt P08246); assay: Inhibition of human leukocyte elastase
T1 sequence (P08246 whole entry): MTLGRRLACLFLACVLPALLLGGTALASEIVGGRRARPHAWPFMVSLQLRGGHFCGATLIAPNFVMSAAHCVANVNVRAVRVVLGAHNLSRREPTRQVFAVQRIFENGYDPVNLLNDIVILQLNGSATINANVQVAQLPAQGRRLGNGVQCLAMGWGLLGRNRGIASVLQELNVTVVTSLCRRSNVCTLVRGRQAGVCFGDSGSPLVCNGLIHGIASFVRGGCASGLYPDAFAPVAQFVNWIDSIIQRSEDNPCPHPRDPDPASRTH

[1] = target: T2, Neutrophil elastase (Homo sapiens) (UniProt P08246); assay: Component deacylation rate constant for interaction with human leukocyte elastase
T2 sequence (whole entry): T1 sequence (P08246 whole entry)

[2] = Alkaline hydrolysis rate of the compound; assay type: ADME
Procedure, shortened: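 Alkaline hydrolysis rate constants measured at several pH values at 25 °C. Loss of the long-wavelength UV chromophore (λmax typically 300-345 nm) was followed by spectrophotometer.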

[3] = target: T2, Neutrophil elastase (Homo sapiens); assay: Component acylation rate constant for interaction with human leukocyte elastase
[4] = Partition coefficient (logD7.4); assay type: physicochemical; conditions: octanol/water, pH 7.4

Compound	Ki (Neutrophil elastase) [nM]	Log koff [1]	Log kOH- [2]	Log kon [3]	logD [4]
CCCCN(CCCC)c1nc2ccccc2c(=O)o1	4570	-2.91	-0.57	2.43	
Cc1cc(C)c2c(=O)oc(NC(C)C)nc2c1	5.89	-4.82	-0.23	3.41	
CC(C)CN(CC(C)C)c1nc2ccccc2c(=O)o1	6460	-3.01	0.68	2.18	
CCCCNc1nc2cccc(CC)c2c(=O)o1		-3.27	0.38	5.11	3.8
CC(C)Cc1nc2ccccc2c(=O)o1	2570			4.3	
COc1cc2nc(SCc3c[nH]cn3)oc(=O)c2cc1OC	1100	-2.12	1.31	3.84	
CCCNC(=O)Nc1ccc2c(=O)oc(NC(C)C)nc2c1	1350	-1.77	0.39	4.1	
CCCc1cccc2nc(OCC)oc(=O)c12	0.229	-4.15	1.17	5.49	
CCCC(C)Nc1nc2cccc(C)c2c(=O)o1 (stereo not drawn)	741	-2.43		3.7	
CCSc1nc2ccc(NC(C)=O)cc2c(=O)o1	1450		2.24	4	
CCSc1nc2cc(OC)c(OC)cc2c(=O)o1	1200		1.1	5	
Cc1cc(N)cc2nc(NC(C)C)oc(=O)c12	77.6	-4.75	-1.09	2.36	
O=c1oc(NCCc2ccccc2)nc2ccccc12	1700	-2.72	1.15	3.05	3.2
CCSc1nc2c(C)cccc2c(=O)o1	28.2		2.01	6.3	
COC(=O)[C@H](CC(C)C)Nc1nc2ccccc2c(=O)o1	170	-3.41	1.13	3.36	3.2
CC(C)C[C@H](NC(=O)C1CCCN1c1nc2ccccc2c(=O)o1)C(N)=O (stereo partly drawn)	21.4	-3.49	1.27	4.18	1
CCOc1nc2cccc(C(Br)Br)c2c(=O)o1	0.468	-2.33	2.5	7	
CCOc1nc2cc(N(C)C)ccc2c(=O)o1	4.9	-4.85	-0.1	3.46	
CC(C)Nc1nc2cc(N(C)C)ccc2c(=O)o1	479	-3.32	-0.74	3	
CCCNc1nc2cccc(C)c2c(=O)o1		-3.47		4.75	
CC(C)C[C@H](NC(=O)[C@@H]1CCCN1c1nc2ccccc2c(=O)o1)C(=O)NCC(N)=O	20.9	-3.64	1.26	4.04	0.8
CCCc1cc(N(C)C)cc2nc(NC(C)C)oc(=O)c12	282	-3.74	-2	2.81	
COC(=O)[C@@H](CC(C)C)Nc1nc2ccccc2c(=O)o1	37.2	-2.85	1.32	4.58	3.2
O=c1oc(-c2ccccc2)nc2ccccc12	9550		1.79	4	
CCOC(=O)[C@H](C)Nc1nc2ccccc2c(=O)o1	871	-2.65	1.31	3.41	
O=C(c1nc2ccccc2c(=O)o1)[C@@H]1CCCN1	1120	-3	1.69	2.95	
CCC(CC)Nc1nc2cccc(C)c2c(=O)o1	724	-2.25		3.89	

Compound	Ki (Neutrophil elastase) [nM]	Log koff [1]	Log kOH- [2]	Log kon [3]	logD [4]
CSc1nc2cccc(C)c2c(=O)o1	1.41	-3.45	1.9	5.4	
NC(=O)[C@H](Cc1ccccc1)NC(=O)[C@@H]1CCCN1c1nc2ccccc2c(=O)o1	37.2	-3.27	1.23	4.16	1.2
CCCCNc1nc2cc(N)ccc2c(=O)o1	646	-2.74	-0.44	3.45	1.7
Cc1cccc2nc(C(F)(F)F)oc(=O)c12	28.8	-2.43	3.14	5.11	2.9
CNc1nc2cccc(C)c2c(=O)o1		-0.82	0.54	3.69	2.3
CCC(C)CNc1nc2cccc(C)c2c(=O)o1 (stereo not drawn)	661	-4.13		2.05	
COc1cc2nc(SCc3ccccc3)oc(=O)c2cc1OC	2140	-1.91	0.96	3.76	
Cc1cccc2c(=O)oc(C(F)(F)F)nc12	537		3.09	4	
Cc1cc(N(C)C)cc2nc(NC(C)C)oc(=O)c12	1260	-3.89	-1.61	2.01	
C/C=C/c1cccc2nc(OCC)oc(=O)c12	0.191	-4.18	1.41	5.54	
CC[C@H](C)[C@H](Nc1nc2ccccc2c(=O)o1)C(=O)OC	214		1.32		2.6
CCc1cc(N)cc2nc(N3CCCC3C(=O)N[C@@H](CC(C)C)C(N)=O)oc(=O)c12 (stereo partly drawn)	115		-1.08		1.6
O=c1oc(/C=C/c2ccccc2)nc2ccccc12	8130	-2.5	1.57	2.59	3.9
CCOc1nc2cc(N)cc(CC)c2c(=O)o1	10		-0.54		2.7
Cc1cccc2nc(OCC(C)C)oc(=O)c12	1.58	-4.95		3.85	
CC(C)Nc1nc2ccccc2c(=O)o1		-2.51	1.21	4.77	2.4
Cc1nc2c(N)cccc2c(=O)o1	7940		2.61	3.3	
CC(=O)NCc1nc2ccccc2c(=O)o1	7590	-2.88	1.86	2.24	
COC(=O)[C@H](Cc1ccc(O)cc1)Nc1nc2ccccc2c(=O)o1	447	-3.07	1.28	3.28	0.3
CCSc1nc2cccc(C)c2c(=O)o1	0.933	-2.85	1.58	6.18	3.6
Nc1ccc(CNc2nc3ccccc3c(=O)o2)cc1	1230		1.36		2
Cc1cccc2c(=O)oc(C(C)(C)C)nc12	55000		0.82		4
NC(=O)[C@H](Cc1ccccc1)Nc1nc2ccccc2c(=O)o1	316	-3.42	1.26	3.08	
COc1cc(C)c2c(=O)oc(NC(C)C)nc2c1	38	-3.1	-0.42	4.32	
CCc1cccc2c(=O)oc(NC(C)C)nc12	1000	-1.62		4.38	
COC(=O)C(CC(C)C)Nc1nc2ccccc2c(=O)o1 (stereo not drawn)	66.1	-2.86	1.32	4.32	
